Laboratory results from ChEMBL document CHEMBL1125428, “Development of 2,3-dihydro-6-(3-phenoxypropyl)-2-(2-phenylethyl)-5-benzofuranol (L-670,630) as a potent and orally active inhibitor of 5-lipoxygenase” (J Med Chem, 1992).

What was measured:
[1] = species: Canis familiaris; test: Effect on methemoglobin formation in canine venous blood containing heparin; format: functional, Canis lupus familiaris
[2] = biological target: Arachidonate 5-lipoxygenase (Homo sapiens); test: Inhibitory activity of LTB4 production in human PMN
[3] = test system: Rattus norvegicus; test: Percentage inhibition against antigen induced dyspnea in hyperactive inbred rat at a dose of 0.5 mg/kg; format: functional; conditions: for inhibition in vivo at 0.5 mg/kg: Rattus norvegicus
Summary of the method: (§1)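 Inbred hyperreactive rats, six per group, dosed po 2 h before aerosol ovalbumin challenge, with drug suspension or vehicle (0.4% Methocel/0.5% Tween 80, 10 mL/kg). Methysergide 3 mg/kg iv given 5 min before antigen. Dyspnea duration recorded by pneumotachograph. % inhibition of duration is relative to vehicle controls. Student's t test used; ED50 from linear regression.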

[4] = species: Rattus norvegicus; test: Percentage inhibition against antigen induced dyspnea in hyperactive inbred rat at a dose of […]; format: functional
[5] = biological target: T1, Polyunsaturated fatty acid 5-lipoxygenase (Rattus norvegicus, UniProt P12527); test: Tested for its inhibitory activity against arachidonic acid in rat 5-lipoxygenase.
T1 sequence (P12527 whole entry): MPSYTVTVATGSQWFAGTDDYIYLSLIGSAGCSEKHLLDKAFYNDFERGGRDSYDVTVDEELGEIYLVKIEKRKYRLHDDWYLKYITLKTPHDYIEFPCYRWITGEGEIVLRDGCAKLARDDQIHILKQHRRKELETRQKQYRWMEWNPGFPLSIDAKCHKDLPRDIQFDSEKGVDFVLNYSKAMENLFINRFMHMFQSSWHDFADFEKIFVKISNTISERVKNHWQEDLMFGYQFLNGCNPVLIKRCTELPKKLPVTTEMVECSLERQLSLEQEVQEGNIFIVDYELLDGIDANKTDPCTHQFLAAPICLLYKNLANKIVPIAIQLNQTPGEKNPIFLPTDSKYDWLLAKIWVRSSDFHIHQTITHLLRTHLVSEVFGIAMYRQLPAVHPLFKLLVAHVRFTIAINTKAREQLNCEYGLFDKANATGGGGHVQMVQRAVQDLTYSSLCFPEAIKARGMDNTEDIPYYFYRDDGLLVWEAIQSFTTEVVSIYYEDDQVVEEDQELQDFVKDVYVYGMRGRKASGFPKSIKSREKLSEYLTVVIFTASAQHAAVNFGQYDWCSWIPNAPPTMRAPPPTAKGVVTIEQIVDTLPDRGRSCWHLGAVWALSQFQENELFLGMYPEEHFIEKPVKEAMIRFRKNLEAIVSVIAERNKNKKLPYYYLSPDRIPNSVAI
Summary of the method: (§2)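 10000g supernatant from rat PMN leukocytes incubated 10 min with [14C]arachidonic acid. 5-Lipoxygenase activity taken as percentage conversion to 5-HETE plus 5,12-diHETEs.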

[6] = test system: Rattus norvegicus; test: Peak concentration of drug in rat plasma after oral dosing at 20 mg/kg. Concentration of parent compound was measured before (free) and after (total) beta-glucuronidase treatment; total 0.7 uM; format: functional, organism-based; design: dose 20 mg/kg
[7] = Measure of AUCpo/AUCiv x 100% of the parent compound before (free) and after (total) beta-glucuronidase treatment; total 76%; format: ADME, organism-based; conditions: in vivo, po; read-out: Bioavailabiility
[8] = species: Rattus norvegicus; test: Effective dose against antigen induced dyspnea in hyperactive inbred rat at a dose of […]; format: functional
[9] = test system: Rattus norvegicus; test: Percentage inhibition against antigen induced dyspnea in hyperactive inbred rat at a dose of 0.05 mg/kg; format: functional; summary of the method: as §1
[10] = Peak concentration of drug in rat plasma after oral dosing at 20 mg/kg. Concentration of parent compound was measured before (free) and after (total) beta-glucuronidase treatment; total 3.8 uM; format: ADME, organism-based; design: dose 20 mg/kg, route oral; conditions: read-out: Plasma level
[11] = Measure of AUCpo/AUCiv x 100% of the parent compound before (free) and after (total) beta-glucuronidase treatment; total 27%; format: ADME, organism-based; conditions: in vivo, po; read-out: Bioavailabiility
[12] = test system: Rattus norvegicus; test: Effective dose against antigen induced dyspnea in hyperactive inbred rat at a dose of 0.5 mg/kg; format: functional; summary of the method: as §1
[13] = Peak concentration of drug in rat plasma after oral dosing at 20 mg/kg. Concentration of parent compound was measured before (free) and after (total) beta-glucuronidase treatment; total 3.1 uM; format: ADME, organism-based; design: dose 20 mg/kg, route oral; conditions: read-out: Plasma level
[14] = Measure of AUCpo/AUCiv x 100% of the parent compound before (free) and after (total) beta-glucuronidase treatment; total 72%; format: ADME, organism-based; conditions: in vivo, po; read-out: Bioavailabiility
[15] = Peak concentration of drug in rat plasma after oral dosing at 20 mg/kg. Concentration of parent compound was measured before (free) and after (total) beta-glucuronidase treatment; total 2.2 uM; format: ADME, organism-based; design: dose 20 mg/kg, route oral; conditions: read-out: Plasma level
[16] = Measure of AUCpo/AUCiv x 100% of the parent compound before (free) and after (total) beta-glucuronidase treatment; total 4%; format: ADME, organism-based; conditions: in vivo, po; read-out: Bioavailabiility
[17] = Peak concentration of drug in rat plasma after oral dosing at 20 mg/kg. Concentration of parent compound was measured before (free) and after (total) beta-glucuronidase treatment; total 3.4 uM; format: ADME, organism-based; design: dose 20 mg/kg, route oral; conditions: read-out: Plasma level
[18] = biological target: T1, Polyunsaturated fatty acid 5-lipoxygenase; test: The compound was tested for its inhibitory activity against arachidonic acid in rat 5-lipoxygenase; summary of the method: as §2
[19] = Peak concentration of drug in rat plasma after oral dosing at 20 mg/kg. Concentration of parent compound was measured before (free) and after (total) beta-glucuronidase treatment; total 3.0 uM; format: ADME, organism-based; design: dose 20 mg/kg, route oral; conditions: read-out: Plasma level
[20] = Measure of AUCpo/AUCiv x 100% of the parent compound before (free) and after (total) beta-glucuronidase treatment; total 10%; format: ADME, organism-based; conditions: in vivo, po; read-out: Bioavailabiility

Row | IC50 [2] [µM] | IC50 [5] [µM] | Structure (SMILES) | Formation [1] [%] | further results
1 | 0.01 | 0.017 | C=CCc1cc2c(cc1O)CC(CCc1ccccc1)O2 (stereo not drawn) | 52 | inhibition in vivo at 0.5 mg/kg [3]: 65%; inhibition in vivo at […] ([4]; dose 1.5 mg/kg): 50%
2 | 0.038 | 0.04 | CC1(C)c2cc(O)c(CCCOc3ccccc3)cc2OC1CCc1ccccc1 (stereo not drawn) | 6 | inhibition in vivo at […] ([4]; dose 1.5 mg/kg): 48%
3 | 0.028 | 0.092 | CCCc1cc2c(cc1O)C(C)(C)C(CCc1ccc(SC)cc1)O2 (stereo not drawn) |  | 
4 | 0.047 | 0.052 | C=CCc1cc2c(cc1O)C(C)(C)C(CCc1ccc(OC)cc1)O2 (stereo not drawn) | 2 | Plasma level [6]: 0 µM; inhibition in vivo at […] ([4]; dose 1.5 mg/kg): 50%
5 | 0.018 | 0.048 | Oc1cc2c(cc1Cc1ccccc1)OC(CCc1ccccc1)C2 (stereo not drawn) | 6 | bioavailability [7]: 44%; ED50 at […] [8]: 0.3 mg/kg; inhibition in vivo at 0.5 mg/kg [3]: 53%; inhibition in vivo at 0.05 mg/kg [9]: 44%; inhibition in vivo at […] ([4]; dose 0.15 mg/kg): 44%; Cmax [10]: 1.6 µM
6 | 0.009 | 0.053 | CCCc1c(OCCCc2cc3c(cc2O)CC(CCc2ccccc2)O3)ccc(C(C)=O)c1O (stereo not drawn) | 3 | Inhibition ([3]; 0.5 mg/kg): 50%; inhibition in vivo at 0.5 mg/kg [3]: 50%
7 | 0.356 | 0.044 | O=C(O)c1ccc(OCCCc2cc3c(cc2O)CC(CCc2ccccc2)O3)cc1 (stereo not drawn) | 3 | 
8 | 0.19 |  | CS(=O)(=O)c1ccc(Cc2cc3c(cc2O)CC(CCc2ccccc2)O3)cc1 (stereo not drawn) |  | 
9 | 0.075 | 0.044 | CCCc1cc2c(cc1O)C(C)(C)C(CCSc1ccccn1)O2 (stereo not drawn) |  | 
10 | 0.235 |  | CCCc1cc(Cl)c2c(c1O)C(C)C(Cc1ccc(OC)cc1)O2 (stereo not drawn) |  | 
11 | 0.275 |  | Oc1ccc2c(c1)CC(CCc1ccccc1)O2 (stereo not drawn) | 40 | 
12 | 0.022 | 0.045 | Oc1cc2c(cc1CCCSc1nc3ccccc3s1)OC(CCc1ccccc1)C2 (stereo not drawn) | 1 | 
13 | 0.041 | 0.051 | Oc1cc2c(cc1CCCOc1ccccc1)OC(CCc1ccc(Cl)cc1)C2 (stereo not drawn) | 2.8 | bioavailability [11]: 6%; inhibition in vivo at 0.05 mg/kg [9]: 56%; ED50 [12]: 0.07 mg/kg; inhibition in vivo at […] ([4]; dose 0.15 mg/kg): 66%; Cmax [13]: 0.3 µM
14 | 0.057 |  | Oc1cc2c(cc1CCCOc1ccccc1)OCC2 |  | 
15 | 0.107 | 0.045 | CCCc1c(O)c(CCCOc2ccc(C3N=NN=N3)cc2)cc2c1CC(CCc1ccccc1)O2 (stereo not drawn) | 2 | ED50 at […] [8]: 0.03 mg/kg; inhibition in vivo at 0.5 mg/kg [3]: 64%; inhibition in vivo at 0.05 mg/kg [9]: 52%; bioavailability [14]: 12%; inhibition in vivo at […] ([4]; dose 0.15 mg/kg): 61%; Cmax [15]: 1.6 µM
16 | 0.037 | 0.05 | COc1nc2c(SCCCc3cc4c(cc3O)CC(CCc3ccccc3)O4)cccc2cc1C(=O)O (stereo not drawn) | 1 | bioavailability [16]: 3%; ED50 at […] [8]: < 0.05 mg/kg; inhibition in vivo at 0.5 mg/kg [3]: 69%; inhibition in vivo at 0.05 mg/kg [9]: 55%; Cmax [17]: 1 µM; inhibition in vivo at […] ([4]; dose 0.15 mg/kg): 72%
17 | 0.472 |  | CC1(C)c2cc(O)c(CCCOc3ccccc3)cc2OC1CCc1ccc(Cl)cc1 (stereo not drawn) |  | 
18 | 0.049 | 0.164 | C=CCc1cc2c(cc1O)C(C)(C)C(Cc1ccc(OC)cc1)O2 (stereo not drawn) | 1 | inhibition in vivo at […] ([4]; dose 1.5 mg/kg): 68%
19 | 0.038 | 0.025 | C=CCc1c(O)ccc2c1CC(CCc1ccccc1)O2 (stereo not drawn) | 18 | 
20 | 0.052 |  | CCCc1c(O)c(CCCOc2ccccc2)cc2c1CC(CCc1ccccc1)O2 (stereo not drawn) | 2 | IC50 [18]: 0.127 µM
21 | 0.176 |  | CCCc1cc2c(cc1O)C(C)(C)C(CCc1ccc(S(C)(=O)=O)cc1)O2 (stereo not drawn) |  | 
22 | 0.201 |  | Oc1cc2c(cc1CCCOc1ccc(C3N=NN=N3)cc1)OC(CCc1ccccc1)C2 (stereo not drawn) |  | 
23 | 0.014 | 0.008 | Oc1cc2c(cc1CCCSc1ccncc1)OC(CCc1ccccc1)C2 (stereo not drawn) | 6 | Cmax [19]: 1 µM; inhibition in vivo at […] ([4]; dose 1.5 mg/kg): 51%; bioavailability [20]: 11%
24 | 0.018 |  | CCCc1cc2c(cc1O)C(C)C(Cc1ccc(OC)cc1)O2 (stereo not drawn) | 6 | IC50 [18]: 0.035 µM
25 | 0.107 |  | COc1ccc(CC2Oc3ccc(O)cc3C2C)cc1 (stereo not drawn) | 6 | 
